# SMARCA2 act: activators of SMARCA2 function; activation, % at 9.1 µM; MG213 cells, MMTV-luciferase reporter, dexamethasone, overnight; 1% of 370,000 active; in the data active = activation above about 7.8%
# ATG4B inhibitor: inhibitors of human ATG4B cysteine protease; ATG4B cleavage of LC3-PLA2, NBD-HPC fluorescence, 1 h; 0.51% of 340,000 active; inhibition, % at 8.33 µM; Q9Y4P1; AID 504462; in the data active = inhibition above about 40%
# MC4R antagonist: blocks human MC4R cAMP signaling; MC4R-expressing cells, MTII-stimulated cAMP, LANCE TR-FRET; inhibition, % at 6.5 µM; 0.48% of 360,000 active; P32245;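 active = inhibition above its plate's cutoff, the mean of tested wells on that plate plus 3 SD, cut at about 29% in these data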
# Target sequence (P32245 whole entry, looked up): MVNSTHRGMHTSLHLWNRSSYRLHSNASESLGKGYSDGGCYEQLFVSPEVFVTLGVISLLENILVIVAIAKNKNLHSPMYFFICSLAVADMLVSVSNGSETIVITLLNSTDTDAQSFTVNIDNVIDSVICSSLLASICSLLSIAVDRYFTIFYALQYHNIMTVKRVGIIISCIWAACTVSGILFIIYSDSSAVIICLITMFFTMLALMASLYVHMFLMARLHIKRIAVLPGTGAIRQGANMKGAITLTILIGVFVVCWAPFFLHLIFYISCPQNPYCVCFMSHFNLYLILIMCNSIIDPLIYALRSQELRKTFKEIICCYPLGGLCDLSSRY
#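 material = U2OS cells stably expressing human melanocortin 4 receptor (MC4R) | also added = Melanotan II challenge | dosing = single nominal compound dose of 6.5 µM | detection = TR-FRET with Eu-cAMP and labeled anti-cAMP, 671 nm | replication = singlicate | timing = compound 30 min, challenge 1 h, detection 1 h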
# MC4R ag barr: human MC4R agonism via beta-arrestin; U2OS MC4R beta-arrestin complementation, luminescence; percent of melanotan II response, DMSO zero; 0.98% of 360,000 active; activation, % at 8.9 µM;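 active = activation above a per-plate cutoff, the mean activation of sample wells on that plate plus 3 SD, cut at about 8% in these data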
# MPTP block: blocks calcium-induced mitochondrial swelling; isolated mouse mitochondria, Ca2+ swelling absorbance, 30 min; inhibition, % at 10 µM; 1.4% of 360,000 active;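 active = inhibition of 50% or more, scaled per plate between neutral and stimulator controls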
# SMARCA2 conf: SMARCA2 activation, confirmation screen. shares compounds with SMARCA2 act. MG213 cells, MMTV-luciferase with dexamethasone, luminescence, overnight; MG213 cells expressing E1A, Rb sequestered; DMSO wells 0%, reference activator 100%. activation, % at 9.1 µM. 30% of 3,500 active;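 active = activation above its plate's cutoff, the mean activation of tested wells plus 3 SD, cut at about 7.9% in these data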
# GAL4-VP16 Luc: activates GAL4-VP16 luciferase, flagging SMARCA2 activator hits | 41% of 3,500 active | HEK293 GAL4-VP16 pG5luc reporter, luciferase luminescence; scaled: DMSO wells 0%, SAHA wells 100% | AID 686939 | shares compounds with SMARCA2 act | activation, % at 9.1 µM;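 active = activation above the solvent-only control well mean plus 3 SD, averaged across control plates, cut at about 5.2% in these data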
# Numbers stand for hits; n = inactive; x = no result shown. Compounds with a hit are over-represented: about 4.1% of the library has one in this group of screens.
SMILES,SMARCA2 act,ATG4B inhibitor,MC4R antagonist,MC4R ag barr,MPTP block,SMARCA2 conf,GAL4-VP16 Luc
CCOC(=O)[C@@]12CCCC3=C1N(CCC3)C(=O)[C@H]2CC(=O)N1CCCC1,n,x,x,x,x,x,x
O=C1CCc2cc(Br)ccc2O1,8.7,n,n,n,n,n,n
Nc1nc(Nc2ccccc2)sc1C(=O)c1ccccc1,11,n,n,n,n,12,8.1
Clc1cccc(-c2nnc(SCc3nc4ccccc4[nH]3)n2Cc2ccco2)c1,n,n,n,n,n,x,x
NS(=O)(=O)c1ccc(N/N=C/c2cn(-c3ccccc3)nc2-c2cccs2)cc1,9.6,n,n,n,n,9.2,n
Cc1ccc(CNC(=O)C2CCC(=O)N(C3CCCC3)C2)c(F)c1F (stereo unspecified),9.7,n,n,n,n,n,n
Cc1ccc2nc(-c3ccc(NC(=O)CSCC(=O)O)cc3)sc2c1,16,n,n,n,n,n,20
Cc1ccc(/C=C(\CCC(=O)O)c2nc3ccccc3s2)cc1[N+](=O)[O-],n,n,n,n,n,x,x
O=C(NC1CCCCC1)c1n[nH]c2c1CC(c1ccccc1)CC2 (stereo unspecified),8.0,n,n,n,n,n,12
COc1ccc(-c2noc(C3CCCN(C(=O)Nc4cc(C)cc(C)c4)C3)n2)cc1 (stereo unspecified),10,x,x,x,x,n,9.7
Cc1cccc2c1ncc1c(=O)n(-c3ccccc3)[nH]c12,12,n,n,n,n,n,11
COc1ccc(/C=C2\CC/C(=C\c3ccc(OC)c(OC)c3)C2=O)cc1OC,n,n,n,n,n,x,x
COC(=O)c1cn(-c2ccc(-c3noc4c3C(=O)N(CC(=O)N3CCOCC3)CC4)cc2)nn1,n,x,x,x,x,x,x
Cc1ccc(/C=N/NC(=O)Nc2ccccc2)o1,8.2,n,n,n,n,12,10
O=C1NC(=O)/C(=C\c2ccc(O)cc2O)S1,13,n,n,n,n,n,n
Nc1c(Br)c(=O)[nH]c(=O)n1-c1ccccc1,n,n,n,n,n,x,x
COCc1cc(N2CCN(C(=O)OC(C)(C)C)C[C@H]2C)ccc1N1CCN(Cc2ccccc2)[C@H](C)C1,n,x,x,x,x,x,x
Cc1onc(-c2ccccc2Cl)c1C(=O)NC(=S)Nc1ccc(C(C)(C)C)cc1,11,n,n,n,n,n,n
CN(Cc1ccccc1)C(=O)OCc1cn(Cc2ccccc2)nn1,n,x,x,x,x,x,x
S=C(Nc1ccccc1)Nc1ccccc1Br,n,n,n,n,n,x,x
O=C1c2ccccc2-c2c1c1ccccc1c(=O)n2CCO,16,n,n,n,n,14,7.7
Cc1cccc(CNC(=O)C2CCC(=O)N(C3CCCC3)C2)c1 (stereo unspecified),n,n,n,n,n,x,x
Cc1cc(C(=O)COC(=O)c2ccc(Br)o2)c(C)n1C,9.7,n,n,n,n,15,6.5
CCC(C)C(=O)Nc1ccc(S(=O)(=O)N2CCCC2)cc1 (stereo unspecified),n,n,n,n,n,x,x
Cc1c(NC(=O)C2CC(c3c(F)cccc3Cl)=NO2)c(=O)n(-c2ccccc2)n1C (stereo unspecified),8.4,n,n,n,n,n,n
SMILES,SMARCA2 act,ATG4B inhibitor,MC4R antagonist,MC4R ag barr,MPTP block,SMARCA2 conf,GAL4-VP16 Luc
CC(C)COc1ccc(-c2nnn(CC(=O)N3CCCC3)n2)cc1,9.9,n,n,n,n,n,8.2
CCN(CC)c1ccc(/C=N/NC(=O)Nc2ccccc2)cc1,11,n,n,n,n,11,11
N=c1c2ccccc2nc2n1CCCCCCC2,9.0,x,n,n,n,n,n
Cn1c(COc2ccccc2O)[n+](C)c2ccccc21,n,n,n,n,n,x,x
COc1cc2c(C#CCCO)c(-c3ccsc3)oc(=O)c2cc1OC,9.3,n,n,n,n,11,n
C[C@@H]1CN([C@H](C)CO)C(=O)CCCn2cc(nn2)CO[C@H]1CN(C)C(=O)c1ccccc1,n,x,x,x,n,x,x
CCOc1cc2c(cc1OCC)C(c1ccccc1)N(c1ccc(C(=O)O)cc1)C(=O)C2 (stereo unspecified),9.5,n,n,n,n,n,n
O=C(c1ccncc1)N1CC[C@H]2[C@H](CCCN2Cc2ccccc2)C1,n,x,x,x,x,x,x
Cc1ccc2oc(C(=O)N3CCN(c4cccc(C)n4)CC3)c(C)c2c1,n,n,n,n,n,x,x
CC(C)NC(=S)Nc1ccc(Oc2ccccc2)cc1,n,n,n,n,n,x,x
COc1ccc(C(C#N)N2N=C(c3ccccc3)CC2c2ccccc2)cc1OC (stereo unspecified),13.4,n,n,n,n,n,n
CCOC(=O)c1ccc2ncc(C(=O)OCC)c(NCc3ccco3)c2c1,13,n,n,n,n,n,n
Cc1ccc(CN2CC(C(=O)Nc3cc(C)ccn3)CC2=O)cc1 (stereo unspecified),10,n,n,n,n,17,6.3
CNC(=S)NNC(=O)c1sc2cc(C(F)(F)F)cnc2c1-c1ccccn1,8.0,n,n,n,n,n,n
O=C(Nc1ncc(Cc2ccccc2)s1)C1CCCO1 (stereo unspecified),12,n,n,n,n,11,8.6
C[C@@H](NC(=O)c1ccc(C#Cc2cccc(F)c2)cn1)C(C)(C)O,n,x,x,x,x,x,x
Cc1ccc2nc(-c3ccc(NC(=S)NC4CC(C)(C)NC(C)(C)C4)cc3)sc2c1,13,n,n,n,n,n,16
Cc1onc(-c2ccc(Cl)cc2)c1-c1ccn(S(=O)(=O)c2cccc(Cl)c2)n1,n,x,x,x,x,x,x
CN(C(=O)c1cc2sccc2n1C)C1CCCCC1,8.9,n,n,n,n,n,7.5
CCN(CC)C(=O)c1cc2c(=O)c3cc(F)ccc3oc2nc1C,9.6,n,n,n,n,n,n
O=C(CCOc1ccccc1)Nc1ccc(Br)cc1,11,n,n,n,n,n,5.3
COc1ccc(-c2nc3ccccc3c(=O)n2N)cc1,n,n,n,n,n,x,x
Cc1c(C(=O)Nc2ccc3c(c2)OCO3)oc2ccccc12,9.7,n,n,n,n,n,11
COC(=O)c1cc(-c2ccc(Cl)s2)c(=O)n2c1CCC2,n,x,x,x,x,x,x
Cc1ccc(C(=O)c2sc3nc4c(cc3c2N)CCC4)cc1,9.1,n,n,n,n,8.4,8.3
O=C1NC(=S)S/C1=C\C=C\c1ccc([N+](=O)[O-])o1,24,n,n,n,n,n,n
O=C1NC(c2ccc(Br)cc2)=N/C1=C/c1ccco1,8.1,n,n,n,n,n,10.7
